Most compounds without a hit are left out; they make up all but 3% or so of the library.
SR-BI DiI inh – mouse SR-BI HDL lipid transfer inhibition; Q61009; ldlA[mSR-BI] CHO cells, DiI-HDL uptake fluorescence, 3 h; inhibition, % at 12.5 µM; hit rate 0.96% among 320,000; AID 488896;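 active means mean replicate inhibition of at least 70% and a set share of replicates each scoring 70 or more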
Kir21 block – blocks the mouse Kir2.1 inward-rectifier potassium channel; P35561; HEK293-Kir2.1, FluxOR thallium flux fluorescence; active compounds read low; B-score at 10 µM; hit rate 0.85% among 310,000; AID 1672;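 active means fluorescence ratio B-score at or below minus 3 SD of library scores, with starting-brightness B-score within 2 SD, cut at about -4.2 in these data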;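 further: channel flux triggered by added potassium and thallium sulfate stimulus; B-score of peak minus minimum fluorescence over baseline after thallium stimulus; more negative B-score means stronger Kir2.1 block with less thallium influx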
ANO1 block – blocks the mouse calcium-activated chloride channel TMEM16A. normalized B-score (activity score, 25-100; higher = stronger inhibition) at 10 µM. hit rate 1.2% among 310,000. HEK293 TMEM16A/YFP iodide influx fluorescence, ionomycin. AID 588511. Q8BHY3;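 active means ratio plate-corrected score three or more library SD toward inhibition, starting fluorescence score within five deviations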;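 further: score derived from kinetic fluorescence span divided by baseline fluorescence per well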
FID counter – counter-screen for HCV NS3 helicase inhibitors: DNA intercalator displacement; DNA fluorescent intercalator displacement, fluorescence; inhibition, % at 7.9 µM; hit rate 0.17% among 290,000; in the data active means inhibition above about 37%;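 further: higher means more ethidium bromide displaced from hairpin DNA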
SR-BI DiI-HDL act – enhances SR-BI lipid uptake from DiI-HDL; CHO ldlA[mSR-BI] cells, DiI-HDL uptake fluorescence, 3 h; 100 = double the neutral-control signal; activation, % at 12.5 µM; hit rate 0.096% among 320,000; AID 504775;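 active means mean replicate activation of at least 60% and every replicate at or above 60%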
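Material – SR-BI-overexpressing, LDLR-lacking CHO cells · Medium – BSA-supplemented, HEPES-buffered Ham's F12, pH 7.4 · Doses – single concentration · Times – compound with DiI-HDL co-incubation, 3 h at 37 °C · Measured by – bottom-read fluorescence, 550/595 nm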
TMEM16A act – activators or potentiators of mouse TMEM16A chloride channel. B-score at 10 µM. hit rate 0.3% among 340,000. Q8BHY3. AID 623877. HEK293 TMEM16A/YFP-H148Q/I152L, iodide quench fluorescence; active compounds read low;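 active means fluorescence-ratio B-score plate-corrected deviation score at least 3 library SD below zero, with starting fluorescence score within 5 deviations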;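 further: channel opened by trigger with iodide after compound preincubation; score built on the fluorescence ratio of max minus min over baseline; more negative score means more quench and so TMEM16A activation or potentiation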
Of the large screens only hits and unclear results are named; the others gave an inactive call.

CCC1=NN(C(=O)c2ccc(Br)cc2)C(O)(c2ccc(C)cc2)C1 (stereo unspecified)	none
CC(C)(C)c1ccc(Cn2c(=N)n(CC(O)c3ccco3)c3ccccc32)cc1 (stereo unspecified)	Kir21 block -6.2
CCN(c1nc(C)cc(OC)n1)S(=O)(=O)c1ccccc1	Kir21 block -6.6
O=C(NC(=S)Nc1cccc(NC(=S)NC(=O)c2ccccc2)c1)c1ccccc1	SR-BI DiI inh 72 (no result: Kir21 block, ANO1 block, FID counter)
COc1cc(NC(=O)COC(=O)CO/N=C(\C)c2ccc3c(c2)OCO3)cc(OC)c1	none (no result: Kir21 block, ANO1 block, FID counter)
CCOC(=O)C1=C(C)Nc2ccccc2N=C1NC(=O)c1oc2ccccc2c1COC	none (no result: Kir21 block, ANO1 block, FID counter)
CCC(C)c1ccc(C2C3=C(Nc4nc(N)[nH]c(=O)c42)c2ccccc2C3=O)cc1 (stereo unspecified)	FID counter 96 (no result: SR-BI DiI inh, SR-BI DiI-HDL act)
Cc1sc(NC(=O)/C=C/C(=O)O)c(C(N)=O)c1-c1ccc(C(C)(C)C)cc1	none
COc1cccc(-n2nc(C#N)c(Cl)cc2=O)c1	Kir21 block -4.6 (no result: ANO1 block)
Fc1ccccc1Nc1nc(-c2ccncc2)nc2ccccc12	none
COc1cc(CNC2CCCCCCC2)cc(Cl)c1OCC(N)=O	none
COc1ccc(C(=O)Nc2cccc(C(=O)N/N=C/c3ccc(OC)cc3OC)c2)cc1	SR-BI DiI inh 89.5
CCC(C)NC(=O)CSc1ccc(S(=O)(=O)N(C)C2CCCCC2)cn1 (stereo unspecified)	none (no result: Kir21 block, ANO1 block, FID counter)
CN(C)CCCN(C(=O)c1ccc(S(=O)(=O)N2CCCCCC2)cc1)c1nc2ccc(F)cc2s1	Kir21 block -5
C=CCSc1nsc(NC(=O)Nc2ccc(F)cc2)n1	ANO1 block 100
Cc1ccc(-c2nc(CS(=O)(=O)CC(=O)NCCCN(Cc3ccccc3)C(C)C)c(C)o2)cc1	FID counter 37
C[C@H]1COC(=O)CC/C=C\C[C@H](CC(=O)N(CCO)Cc2ccccc2)C(=O)N1	none (no result: Kir21 block, ANO1 block, FID counter)
CCn1c(=O)c2cc(C(=O)N3CCN(C)CC3)sc2c2ccccc21	none
CCC(=O)N(CC)c1nc(-c2ccc(OC)cc2)cs1	SR-BI DiI inh 87 (no result: TMEM16A act)
COc1ccc(/C=C/C(=O)NNC(=O)c2ccncc2)c(OC)c1	none (no result: Kir21 block, ANO1 block, FID counter)
O=C(C[C@H]1C[C@H](C(=O)N2CCCCC2)[C@@]2(CCc3ccccc3)c3[nH]c4ccc(Cl)cc4c3CCN2C1=O)NCCC1=CCCCC1	none (no result: Kir21 block, ANO1 block, FID counter, TMEM16A act)
Cc1onc(-c2ccccc2)c1CNC(=O)C1COc2ccccc2O1 (stereo unspecified)	Kir21 block -5.43
S=c1[nH]nc(Cc2cccc3ccccc23)n1-c1ccccc1	TMEM16A act -7.17
COc1ccc(C(=O)Nc2ccccc2N2CCN(C(=O)c3ccccc3)CC2)cc1Br	SR-BI DiI inh 86
COc1ccc(C(=O)Nc2ccc(N3CCOCC3)cc2)cc1S(=O)(=O)N1CCCC1	none (no result: Kir21 block, ANO1 block, FID counter)
CCN(CC)CCN1c2ccccc2Sc2ccccc21	Kir21 block -4.67
CCN(c1ccccc1)S(=O)(=O)c1cc(C(=O)OC2CCOC2=O)ccc1C (stereo unspecified)	none (no result: Kir21 block, ANO1 block, FID counter)
CCOC(=O)Nc1ccc2c(c1)C(=NO)c1ccccc1-2	none (no result: Kir21 block, ANO1 block, FID counter)
CCC(/C=N/NC(=O)C(N)=O)CC	TMEM16A act -5.35
OCC1(Cc2ccc(F)cc2F)CCCN(Cc2ccc(Cl)cc2)C1 (stereo unspecified)	Kir21 block -9.43
Cc1ccc(S(=O)(=O)N2CCOCC2)cc1C(=O)OCC(=O)NC1CCCC(C)C1C (stereo unspecified)	none (no result: Kir21 block, ANO1 block, FID counter)
COc1ccc2c(c1)c(CC(=O)NCc1cc([N+](=O)[O-])ccc1O)c(C)n2C(=O)c1ccc(Cl)cc1	ANO1 block 100
O=C(/C=C/NNC(=O)c1ccccc1)c1ccc([N+](=O)[O-])cc1	SR-BI DiI inh 122.8
O=C1N=c2ccccc2=C1c1c(O)[nH]c2c(C(F)(F)F)cccc12	none
NNC(=O)c1oc2nc(-c3ccco3)cc(-c3ccco3)c2c1N	none (no result: SR-BI DiI inh, SR-BI DiI-HDL act)
O=[N+]([O-])c1ccc(S(=O)(=O)NCCS(=O)(=O)N2CCN(c3ccccc3)CC2)cc1	TMEM16A act -28.8
